In series [1] the target is Dipeptidyl peptidase 4 (Homo sapiens, UniProt P27487).
Series [2] in a line: Cmax in Sprague-Dawley rat at 3 mg/kg, po. Format: ADME, organism-based. Also on record: dose 3 mg/kg, route oral. The following applies: in vivo. The essentials:
(§1)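 Single oral dose of 3.0 mg/kg given to Sprague-Dawley rats, n = 6. Plasma concentration–time profiles gave apparent total plasma clearance (CL_z/F), half-life, AUC0–t and peak plasma concentration (Cmax).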

A short description of series [3]: Half life in Sprague-Dawley rat at 3 mg/kg, po. Format: ADME, organism-based. Details: dose 3 mg/kg, route oral. The following applies: in vivo. The gist of the method:
as §1

Series [4] in a line: (§2) Apparent total oral clearance in Sprague-Dawley rat at 3 mg/kg, po. Format: ADME, organism-based. Details: dose 3 mg/kg, route oral. The conditions noted are these: Sprague-Dawley, in vivo. The gist of the method: as §1
Series [5] relates to Mus musculus. The series is described as follows: Antidiabetic activity in ICR mouse assessed as reduction in glucose AUC (0 to 120) at 3 mg/kg, po pretreated 30 mins before glucose challenge measured after 120 mins by oral glucose tolerance test relative to control. Format: functional, organism-based. Details: dose 3 mg/kg. The gist of the method: (§3)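 Lean ICR mice were dosed orally at 1, 3 or 10 mg/kg 0.5 h before an oral glucose challenge. Blood glucose was followed over 0–120 min, and glucose AUC0–120 min was expressed as percent change versus vehicle control. Data are mean ± SEM, n = 5 per group; P versus control.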

Series [6] has as its system Mus musculus. The series is described as follows: Antidiabetic activity in ICR mouse assessed as reduction in glucose AUC (0 to 120) at 1 mg/kg, po pretreated 30 mins before glucose challenge measured after 120 mins by oral glucose tolerance test relative to control. Format: functional, organism-based. Also on record: dose 1 mg/kg. The gist of the method: as §3
In series [7] the test system is Cynomolgus monkey. Briefly: animal or person. The conditions noted are these: Macaca fascicularis, po, 5 h, read-out: Inhibition.
A short description of series [8]: (§4) AUC (0 to t) in Sprague-Dawley rat at 3 mg/kg, po. It counts as ADME, organism-based, Plasma. The conditions noted are these: Sprague-Dawley, plasma. Also on record: dose 3 mg/kg, route oral. The gist of the method:
as §1

The subject of series [9] is Mus musculus. Briefly: Antidiabetic activity in ICR mouse assessed as reduction in glucose AUC (0 to 120) at 10 mg/kg, po pretreated 30 mins before glucose challenge measured after 120 mins by oral glucose tolerance test relative to control. Also on record: dose 10 mg/kg. Format: functional, organism-based. The essentials:
as §3

For series [10], the system named is Cynomolgus monkey. Briefly: animal or person. The following applies: Macaca fascicularis, po, 12 h, read-out: Inhibition.
Series [11] has as its system Rattus norvegicus. Described as §2. Details: dose 3 mg/kg, route oral. The following applies: in vivo. Format: ADME, organism-based. The essentials:
as §1

Series [12] relates to Rattus norvegicus. The description is as §4. Also on record: dose 3 mg/kg, route oral. The following applies: in vivo. It counts as ADME, organism-based, Plasma. The gist of the method: as §1
In series [13] the test system is Cynomolgus monkey. The series is described as follows: animal or person. The following applies: Macaca fascicularis, po, 9 h, read-out: Inhibition.

This is an account of results in ChEMBL document CHEMBL1158614, “Synthesis and biological evaluation of azobicyclo[3.3.0] octane derivatives as dipeptidyl peptidase 4 inhibitors for the treatment of type 2 diabetes” (Bioorg Med Chem Lett, 2010).

As usually defined, the IC50 is the concentration at which inhibition is half-maximal. The term Cmax denotes the maximum level reached in the sampled fluid or tissue. What is called half-life is how long it takes for the measured level to halve. One may read the CL/F as the apparent clearance, not corrected for the fraction that reaches the circulation. By AUC(0-t) is commonly meant the area under the concentration-time curve up to a stated or last time point.

Chain of Dipeptidyl peptidase 4 (P27487 whole entry): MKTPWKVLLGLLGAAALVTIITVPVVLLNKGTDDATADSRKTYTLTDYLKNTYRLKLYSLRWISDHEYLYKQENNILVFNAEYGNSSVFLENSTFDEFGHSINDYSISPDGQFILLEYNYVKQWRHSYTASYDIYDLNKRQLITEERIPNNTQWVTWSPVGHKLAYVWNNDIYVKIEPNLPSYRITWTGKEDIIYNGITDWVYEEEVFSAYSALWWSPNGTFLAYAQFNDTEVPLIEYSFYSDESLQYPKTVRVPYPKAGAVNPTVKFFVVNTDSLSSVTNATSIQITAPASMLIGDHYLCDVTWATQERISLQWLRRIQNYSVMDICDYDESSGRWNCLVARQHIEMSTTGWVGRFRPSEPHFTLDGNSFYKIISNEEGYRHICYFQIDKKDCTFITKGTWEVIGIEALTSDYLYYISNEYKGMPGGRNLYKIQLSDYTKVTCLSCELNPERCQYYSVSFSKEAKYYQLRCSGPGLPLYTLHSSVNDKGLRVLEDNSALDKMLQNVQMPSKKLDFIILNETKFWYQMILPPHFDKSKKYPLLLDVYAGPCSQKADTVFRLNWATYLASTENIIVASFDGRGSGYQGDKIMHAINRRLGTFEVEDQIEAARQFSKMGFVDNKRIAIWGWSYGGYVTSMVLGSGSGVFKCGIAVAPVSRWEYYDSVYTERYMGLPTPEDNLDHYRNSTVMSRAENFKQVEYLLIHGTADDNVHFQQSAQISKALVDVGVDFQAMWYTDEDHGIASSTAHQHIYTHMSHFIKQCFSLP

As to `N#C[C@@H]1CCCN1C(=O)CN[C@@H]1C[C@@H]2CN(C(=O)N3CCOCC3)C[C@@H]2C1`, the IC50 in series [1] is 50 nM.
Regarding `CC(C)NC(=O)N1C[C@H]2C[C@@H](NCC(=O)N3CCC[C@H]3C#N)C[C@H]2C1`, the IC50 in series [1] is 120 nM.
In series [2], `CN(C)C(=O)N1C[C@H]2C[C@@H](NCC(=O)N3CCC[C@H]3C#N)C[C@H]2C1` yielded a Cmax of 39.4 ng/mL. In series [3], this compound had a half-life of 56.4 min. In series [4], the CL/F was 190 mL/min/kg. Also, the AUC in [5] turned out to be 42%; in series [6] it was 39.7%; in series [9], 45%. Moreover, the inhibition in vivo at 20 mg/kg in series [7] was > 75%. For the same compound, the AUC(0-t) in [8] came to 68.7 ng·h/mL.
For the compound `CN(C)C(=O)N1C[C@@H]2C[C@](C)(NCC(=O)N3CCC[C@H]3C#N)C[C@@H]2C1`, the Cmax in [2] worked out at 165 ng/mL. The inhibition in vivo at 20 mg/kg in [10] was 38%; in [7], > 75%. The compound also showed a half-life in series [3] of 195 min. Further, the CL in series [11] was found to be 847.8 mL/min/kg. This compound also returned an AUC in series [12] of 266.3 ng·h/mL.
Consider `N#C[C@@H]1CCCN1C(=O)CN[C@@H]1C[C@@H]2CN(C(=O)CO)C[C@@H]2C1`, for which it took 14 nM to reach half-maximal inhibition in series [1] (IC50).
In turn, `N#C[C@@H]1CCCN1C(=O)CN[C@@H]1C[C@@H]2CN(C(=O)N3CCCCC3)C[C@@H]2C1` showed an IC50 in series [1] of 69 nM.
Turning to `N#C[C@@H]1CCCN1C(=O)CNC12CC3CC(CC(O)(C3)C1)C2`, the AUC in series [5] turned out to be 41.7%; in series [6], 35.8%; in [9], 51.4%.
`COC(=O)N1C[C@H]2C[C@@H](NCC(=O)N3CCC[C@H]3C#N)C[C@H]2C1`: inhibition in [1] was half-maximal at 24 nM (IC50).
For `CN(C)C(=O)N1C[C@@H]2C[C@@](C)(NCC(=O)N3CCC[C@H]3C#N)C[C@@H]2C1`, in series [2], the Cmax amounted to 146 ng/mL. The results for the inhibition in vivo at 20 mg/kg in series [10] and in series [13] were 51% and > 75%, respectively. The compound further had a half-life in [3] of 54 min. Moreover, the CL/F in [4] is 564 mL/min/kg. This compound displayed an AUC(0-t) in [8] of 120 ng·h/mL.
In series [1], `N#C[C@@H]1CCCN1C(=O)CN[C@@H]1C[C@@H]2CN(C(=O)N3CCCC3)C[C@@H]2C1` displayed an IC50 of 39 nM.
